# Source: ChEMBL document CHEMBL3871271, “Novel bis-arylalkylamines as myeloperoxidase inhibitors: Design, synthesis, and structure-activity relationship study” (Eur J Med Chem, 2016)
# Tests used:
# [1] = Redox potential of compound in Ag/AgCl-NaCl containing phosphate buffer assessed as one electron redox potential at 1 10^-4M by cyclic voltammetric analysis
# Outline: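 Cyclic voltammetry at 25 ± 2 °C in a three-electrode cell: glassy carbon working, platinum wire auxiliary, Ag/AgCl (3 M NaCl) reference. Inhibitor 1×10^-4 M in 0.1 M phosphate buffer pH 7.4. Single cycle at 100 mV s⁻¹. E°′ converted to NHE by adding +198 mV.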
# Myeloperoxidase = target: T1, Myeloperoxidase (Homo sapiens, UniProt P05164); assay: Inhibition of MPO chlorination activity (unknown origin) assessed as taurine chloramine formation after 5 mins in presence of H2O2/Cl- by HTS method
# T1 sequence (P05164 whole entry): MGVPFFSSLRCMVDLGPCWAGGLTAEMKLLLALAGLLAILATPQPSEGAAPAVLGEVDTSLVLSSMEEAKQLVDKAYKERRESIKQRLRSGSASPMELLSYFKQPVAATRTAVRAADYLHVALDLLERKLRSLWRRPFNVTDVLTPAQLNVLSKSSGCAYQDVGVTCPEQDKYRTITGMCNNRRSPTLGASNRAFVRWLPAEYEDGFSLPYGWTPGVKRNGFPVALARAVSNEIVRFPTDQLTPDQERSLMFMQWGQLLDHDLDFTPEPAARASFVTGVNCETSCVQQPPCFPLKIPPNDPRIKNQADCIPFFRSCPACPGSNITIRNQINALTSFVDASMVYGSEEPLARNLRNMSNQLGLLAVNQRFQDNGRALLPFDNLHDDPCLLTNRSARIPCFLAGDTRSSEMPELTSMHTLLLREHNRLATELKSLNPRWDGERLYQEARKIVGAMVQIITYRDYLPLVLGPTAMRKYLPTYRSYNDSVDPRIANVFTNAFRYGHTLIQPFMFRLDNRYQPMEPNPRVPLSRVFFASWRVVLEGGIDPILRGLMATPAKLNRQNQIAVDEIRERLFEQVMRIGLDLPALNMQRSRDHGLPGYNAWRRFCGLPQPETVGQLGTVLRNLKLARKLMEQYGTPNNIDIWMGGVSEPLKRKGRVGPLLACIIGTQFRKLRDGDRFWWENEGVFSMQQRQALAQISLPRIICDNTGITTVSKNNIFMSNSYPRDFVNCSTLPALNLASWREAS
# Outline: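 Recombinant MPO (40 nM) in 10 mM phosphate buffer pH 7.4 with 300 mM NaCl and 15 mM taurine, inhibitor up to 20 μM, 37 °C. Started with H2O2 (100 μM), stopped after 5 min with catalase. Taurine chloramine read with thionitrobenzoic acid at 412 nm. IC50 taken from the concentration curve, no H2O2 = 100% inhibition, no inhibitor = 0%.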
# HEK293 = assay: Ratio of Ki for human SERT expressed in HEK293 cells to IC50 for MPO chlorination activity (unknown origin); type: cell-based
# [2] = target: Sodium-dependent serotonin transporter (Homo sapiens, UniProt P31645); assay: Inhibition of human SERT expressed in HEK293 cells assessed as reduction in [3]5-HT uptake; type: cell-based
# Outline: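 hSERT cDNA in pcDNA3.1, transfected into HEK-293 MSR cells (DMEM, 10% FCS, penicillin/streptomycin, 6 µg/mL Geneticin, 37 °C, 5% CO2). Cells detached with Versene and trypsin/EDTA and seeded into plates. [3H]5-HT uptake measured per an earlier described method, with HEK-293 MSR cells used in place of COS-1. Ki reported.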
# [3] = target: T2, Myeloperoxidase (Homo sapiens) (UniProt P05164); assay: Inhibition of human polymorphonuclear leukocyte MPO assessed as apparent bimolecular rate constant for PorFe(4)-OH reduction for 4.01 to 31.32 secs by stopped-flow spectroscopic analysis
# T2 sequence (whole entry): T1 sequence (P05164 whole entry)
# Outline: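 Single-exponential fits gave kobs, as the mean of ≥3 runs, with substrate at least 5-fold over enzyme. Conditions were 200 mM phosphate, pH 7.4, 25 °C, 2% DMSO final. Apparent second-order constant taken from the slope of kobs versus concentration.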
# [4] = target: T2, Myeloperoxidase (Homo sapiens); assay: Inhibition of human polymorphonuclear leukocyte MPO assessed as apparent bi-molecular rate constant for PorFe(4)=O radical reduction for 0.001 to 2.681 secs by stopped-flow spectroscopic analysis
# Outline: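 Purified MPO (purity index A430/A280 ≥0.86) at 8 µM was premixed with 80 µM H2O2. Reaction in 200 mM phosphate, pH 7.4, 25 °C, 2% DMSO final. kobs taken as the mean of ≥3 runs. Second-order constant derived from the slope of kobs versus concentration.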
# [5] = target: T2, Myeloperoxidase (Homo sapiens); assay: Inhibition of human polymorphonuclear leukocyte MPO assessed as ratio of apparent bi-molecular rate constant for PorFe(4)=O radical reduction to PorFe(4)-OH reduction by stopped-flow spectroscopic analysis
# Sodium-dependent serotonin transporter, sequence (P31645 whole entry): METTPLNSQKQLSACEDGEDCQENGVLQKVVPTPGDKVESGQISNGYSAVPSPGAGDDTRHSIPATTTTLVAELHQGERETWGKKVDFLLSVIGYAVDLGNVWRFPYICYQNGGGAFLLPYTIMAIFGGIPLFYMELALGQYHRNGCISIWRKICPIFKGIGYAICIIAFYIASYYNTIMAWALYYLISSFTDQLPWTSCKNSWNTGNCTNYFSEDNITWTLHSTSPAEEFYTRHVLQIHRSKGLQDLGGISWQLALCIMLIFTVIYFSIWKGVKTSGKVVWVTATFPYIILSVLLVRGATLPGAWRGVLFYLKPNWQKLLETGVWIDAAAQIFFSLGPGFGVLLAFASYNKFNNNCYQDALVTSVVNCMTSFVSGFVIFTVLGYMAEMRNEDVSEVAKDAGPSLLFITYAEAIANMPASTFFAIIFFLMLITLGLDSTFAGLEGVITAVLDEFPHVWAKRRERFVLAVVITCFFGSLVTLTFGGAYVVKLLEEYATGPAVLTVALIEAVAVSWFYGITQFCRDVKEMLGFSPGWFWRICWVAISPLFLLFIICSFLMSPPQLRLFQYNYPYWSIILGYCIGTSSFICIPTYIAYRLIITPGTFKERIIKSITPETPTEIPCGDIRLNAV
SMILES,Activity [1],IC50 (Myeloperoxidase) [nM],also measured
c1ccc(CN2CCN(Cc3ccccc3)CC2)cc1,996 mV,> 10000,–
Oc1ccccc1CNCCc1c[nH]c2ccc(F)cc12,902 mV,85,–
Oc1ccccc1CN1CCCCC1,953 mV,> 10000,–
Fc1ccc2[nH]cc(CCCNCc3ccccc3)c2c1,–,–,Ratio (HEK293): 4.1; Ki [2]: 0.05 µM
c1ccc(CCNCc2ccccc2)cc1,> 1.2 V,–,–
Oc1ccccc1CCCNCc1cccc(F)c1,820 mV,370,–
COc1ccccc1CCCNCc1ccccc1F,> 1.2 V,–,–
Fc1ccccc1CN1CCN(Cc2ccccc2F)CC1,1100 mV,> 10000,–
Oc1ccccc1CCNCc1ccc(F)cc1,865 mV,1160,–
Oc1ccccc1CN1CCN(Cc2ccccc2O)CC1,1070 mV,1400,–
c1ccc(CCCNCc2ccccc2)cc1,> 1.2 V,–,–
Oc1ccccc1CNCCc1ccccc1,973 mV,700,–
COc1ccccc1CCCNCc1ccc(F)cc1,> 1.2 V,–,–
Oc1ccccc1CNCCCc1c[nH]c2ccc(F)cc12,872 mV,54,Kapp [3]: 3.5 ×10³ /M/s; Ratio (HEK293): 14.8; Ki [2]: 0.8 µM; Kapp [4]: 1.4 ×10⁷ /M/s; Ratio [5]: 4000
COc1ccccc1CCNCc1cccc(F)c1,> 1.2 V,–,–
Oc1ccccc1CCCNCc1ccccc1,825 mV,360,–
Fc1cccc(CN2CCN(Cc3cccc(F)c3)CC2)c1,1060 mV,> 10000,–
Fc1ccc(CN2CCN(Cc3ccc(F)cc3)CC2)cc1,1020 mV,> 10000,–
Oc1ccccc1CC1CCCNC1 (centres undefined),960 mV,> 10000,–

SMILES,Activity [1],IC50 (Myeloperoxidase) [nM],also measured
Oc1ccccc1CCCNCc1ccc(F)cc1,869 mV,490,–
Oc1ccccc1CNCCCc1ccccc1,928 mV,1200,–
Oc1ccccc1CCCNCc1ccccc1F,833 mV,270,Kapp [3]: 1.4 ×10³ /M/s; Ratio (HEK293): 51.8; Ki [2]: 14 µM; Kapp [4]: 5.7 ×10⁶ /M/s; Ratio [5]: 4070
Oc1ccccc1CCNCc1cccc(F)c1,807 mV,660,–
COc1ccccc1CCNCc1ccc(F)cc1,> 1.2 V,–,–
COc1ccccc1CCCNCc1ccccc1O,871 mV,2500,–
COc1ccccc1CCNCc1ccccc1F,> 1.2 V,–,–
COc1ccccc1CCNCc1ccccc1,> 1.2 V,–,–
COc1ccccc1CCNCc1ccccc1O,907 mV,1850,–
Oc1ccccc1CNCCc1ccccc1F,948 mV,670,–
O=C1N(Cc2ccccc2)CCCN1Cc1ccccc1,> 1.2 V,–,–
Oc1ccccc1CCCNCc1ccccc1O,844 mV,350,Kapp [3]: 4.8 ×10³ /M/s; Ratio (HEK293): 31.4; Ki [2]: 11 µM; Kapp [4]: 1.5 ×10⁶ /M/s; Ratio [5]: 313
COc1ccccc1CCCNCc1ccccc1,> 1.2 V,–,–
Oc1ccccc1CCNCc1ccccc1F,856 mV,700,–
COc1ccccc1CCCNCc1cccc(F)c1,> 1.2 V,–,–
Oc1ccccc1CNCCCc1ccccc1F,902 mV,370,–
Oc1ccccc1CCNCc1ccccc1,897 mV,2700,–
c1ccc(CN2CCCN(Cc3ccccc3)C2)cc1,> 1.2 V,–,–
Oc1ccccc1CCNCc1ccccc1O,870 mV,650,–
